Laboratory results from publication PMC9790683 (Birth Defects Research, 2022).
“And” between values parts separate entries of the source, which are not always exact repeats. Identical values can stand only once.

Test system: human iPS cells (HYR0103, ATCC ACS‐1007)
Assay: devTOX quickPredict
Assay type: cell-based
Details: cell viability, threshold 0.85, 48 hours
Outline: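 Human iPS cells exposed across a concentration range. Ornithine and cystine abundance measured, and ornithine/cystine ratio calculated at each concentration. dTP is the concentration, interpolated from the ratio response curve, where the ratio drops below a predefined developmental-toxicity threshold set from pharmaceuticals of known human teratogenicity. TP is the concentration where viability falls below the same threshold. Nominal values converted to free-medium concentration by mass-balance model.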

| SMILES | TP |
| --- | --- |
| CCCCC(C)C(=O)O (centres unmarked) [MHA, 2‐Methylhexanoic acid] | 1,631 μM |
| CCCC(CCC)C(=O)O [VPA, Valproic acid, reference compound] | 318 µM |
| CCCCCC(CCC)C(=O)O (centres unmarked) [PHA, 2‐Propylheptanoic acid] | 425 µM |

Same assay, conditions: o/c ratio, threshold 0.85, 48 hours

| SMILES | dTP |
| --- | --- |
| CCCC(C)C(=O)O (centres unmarked) [MPA, 2‐Methylpentanoic acid] | 1,248 μM |
| CCCCC(C)C(=O)O (centres unmarked) [MHA, 2‐Methylhexanoic acid] | 976 µM |
| CCCC(CCC)C(=O)O [VPA, Valproic acid, reference compound] | 236 µM |
| CCCCCC(CCC)C(=O)O (centres unmarked) [PHA, 2‐Propylheptanoic acid] | 546 µM |
| CCC(CC)C(=O)O [EBA, 2‐Ethylbutyric acid] | 1,071 μM |

Test system: not listed separately
Assay: IVIVE, rat EAD with one‐compartment PPK model
Details: oral, Css = dTP
Outline: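 Rat one-compartment population PK model assuming 100% absorption. Total clearance was hepatic plus renal (passive glomerular filtration), with inputs of plasma unbound fraction and hepatocyte Clint (predicted or experimental). Monte Carlo simulation of 10,000 individuals gave the upper 95th percentile steady-state plasma concentration. EAD was the dose giving total Css equal to the nominal dTP or Armitage-model free medium concentration.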

| SMILES | EAD using PPK model, using nominal dTP Conc. |
| --- | --- |
| CCCC(C)C(=O)O (centres unmarked) [MPA, 2‐Methylpentanoic acid] | 2,957.1 mg/kg/day |
| CCCCC(C)C(=O)O (centres unmarked) [MHA, 2‐Methylhexanoic acid] | 924.3 mg/kg/day |
| CCCC(CCC)C(=O)O [VPA, Valproic acid, reference compound] | 33.3 mg/kg/day |
| CCCCCC(CCC)C(=O)O (centres unmarked) [PHA, 2‐Propylheptanoic acid] | 27.5 mg/kg/day |
| CCC(CC)C(=O)O [EBA, 2‐Ethylbutyric acid] | 2,708.3 mg/kg/day |

Same assay, conditions: oral, Css = free medium dTP

| SMILES | EAD using PPK model, using free medium Conc. |
| --- | --- |
| CCCC(C)C(=O)O (centres unmarked) [MPA, 2‐Methylpentanoic acid] | 2,407.2 mg/kg/day |
| CCCCC(C)C(=O)O (centres unmarked) [MHA, 2‐Methylhexanoic acid] | 573.1 mg/kg/day |
| CCCC(CCC)C(=O)O [VPA, Valproic acid, reference compound] | 14.3 mg/kg/day |
| CCCCCC(CCC)C(=O)O (centres unmarked) [PHA, 2‐Propylheptanoic acid] | 6.3 mg/kg/day |
| CCC(CC)C(=O)O [EBA, 2‐Ethylbutyric acid] | 2,260.4 mg/kg/day |

Test system: not listed separately
Assay: IVIVE, rat EAD with httk.PBTK model
Details: oral, Cmax = dTP
Outline: (§1)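 Reverse dosimetry used the generic PBTK model from httk R package v1.8.1: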

| SMILES | EAD using Httk.PBTK model, using nominal dTP Conc. |
| --- | --- |
| CCCC(C)C(=O)O (centres unmarked) [MPA, 2‐Methylpentanoic acid] | 574.2 mg/kg/day |
| CCCCC(C)C(=O)O (centres unmarked) [MHA, 2‐Methylhexanoic acid] | 331.4 mg/kg/day |
| CCCC(CCC)C(=O)O [VPA, Valproic acid, reference compound] | 13.5 mg/kg/day |
| CCCCCC(CCC)C(=O)O (centres unmarked) [PHA, 2‐Propylheptanoic acid] | 39.5 mg/kg/day |
| CCC(CC)C(=O)O [EBA, 2‐Ethylbutyric acid] | 517.4 mg/kg/day |

Same assay, conditions: oral, Cmax = free medium dTP

| SMILES | EAD using Httk.PBTK model, using free medium Conc. |
| --- | --- |
| CCCC(C)C(=O)O (centres unmarked) [MPA, 2‐Methylpentanoic acid] | 467.4 mg/kg/day |
| CCCCC(C)C(=O)O (centres unmarked) [MHA, 2‐Methylhexanoic acid] | 205.5 mg/kg/day |
| CCCC(CCC)C(=O)O [VPA, Valproic acid, reference compound] | 5.8 mg/kg/day |
| CCCCCC(CCC)C(=O)O (centres unmarked) [PHA, 2‐Propylheptanoic acid] | 9.1 mg/kg/day |
| CCC(CC)C(=O)O [EBA, 2‐Ethylbutyric acid] | 431.8 mg/kg/day |

Test system: not listed separately
Assay: IVIVE, human EAD with httk.PBTK model
Details: oral
Outline: as §1

| SMILES | EAD, Httk.PBTK model, free medium concentration | EAD, Httk.PBTK model, nominal dTP |
| --- | --- | --- |
| CCCC(C)C(=O)O (centres unmarked) [MPA, 2‐Methylpentanoic acid] | 440.6 mg/kg/day | 541.2 mg/kg/day |
| CCCCC(C)C(=O)O (centres unmarked) [MHA, 2‐Methylhexanoic acid] | 176.0 mg/kg/day | 285.5 mg/kg/day |
| CCCC(CCC)C(=O)O [VPA, Valproic acid, reference compound] | 4.5 mg/kg/day | 10.4 mg/kg/day |
| CCC(CC)C(=O)O [EBA, 2‐Ethylbutyric acid] | 404.5 mg/kg/day | 484.7 mg/kg/day |

Test system: not listed separately
Assay: IVIVE, human EAD with GastroPlus pregnancy PBPK model
Details: human pregnancy, 12 weeks gestation

| SMILES | EAD, GP.pregancy model, Maternal plasma Cmax, free medium concentration | EAD, GP.pregancy model, Maternal plasma Cmax, nominal dTP |
| --- | --- | --- |
| CCCC(C)C(=O)O (centres unmarked) [MPA, 2‐Methylpentanoic acid] | 135.8 mg/kg/day | 166.9 mg/kg/day |
| CCCCC(C)C(=O)O (centres unmarked) [MHA, 2‐Methylhexanoic acid] | 36.5 mg/kg/day | 59.12 mg/kg/day |
| CCCC(CCC)C(=O)O [VPA, Valproic acid, reference compound] | 2.7 mg/kg/day | 6.4 mg/kg/day |
| CCC(CC)C(=O)O [EBA, 2‐Ethylbutyric acid] | 127.8 mg/kg/day | 153.2 mg/kg/day |

Same assay, conditions: human, across all models, nominal and free

| SMILES | range of EADs derived from the in vitro dTP concentration |
| --- | --- |
| CCCC(CCC)C(=O)O [VPA, Valproic acid, reference compound] | 2.7 to 24.4 mg/kg/day |

Test system: not listed separately
Assay: EAD by linear extrapolation of clinical dose‐Cmax data
Details: human, linear extrapolation of clinical dose‐Cmax data from PharmaPendium
Outline: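 Clinical dose–plasma Cmax data for the reference teratogen were taken from PharmaPendium. Dose giving Cmax equal to the in vitro dTP concentration was found by linear extrapolation. dTP is the interpolated concentration where the ornithine/cystine ratio curve in the human iPS cell devTOX qP assay falls below the predefined threshold.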

| SMILES | EAD based on Clinical PK data |
| --- | --- |
| CCCC(CCC)C(=O)O [VPA, Valproic acid, reference compound] | 4.6 mg/kg/day |

Test system: rat dams and fetuses
Assay: not given
Details: Sprague–Dawley, GD 8–17, dose range 0–800; ref Binkerd et al., 1988; cited from earlier work

| SMILES | LEL: Fetal toxicity |
| --- | --- |
| CCCC(CCC)C(=O)O [VPA, Valproic acid, reference compound] | 200 mg/kg/day |

Same assay, conditions: Sprague–Dawley, corn oil gavage, GD 6–15; ref Narotsky et al., 1994; cited from earlier work

| SMILES | LEL: Maternal toxicity | LEL: Fetal toxicity |
| --- | --- | --- |
| CCCC(C)C(=O)O (centres unmarked) [MPA, 2‐Methylpentanoic acid] | 188 mg/kg/day |  |
| CCCC(CCC)C(=O)O [VPA, Valproic acid, reference compound] | 400 mg/kg/day | 200 mg/kg/day |

Same assay, conditions: rat, oral repeat dosing, maternal and fetal LELs combined; ref Table 2 sources; cited from earlier work

| SMILES | Developmental toxicity LEL |
| --- | --- |
| CCCC(C)C(=O)O (centres unmarked) [MPA, 2‐Methylpentanoic acid] | 188 mg/kg/day |
| CCCC(CCC)C(=O)O [VPA, Valproic acid, reference compound] | 200 mg/kg/day and 200 to 400 mg/kg/day |
| CCC(CC)C(=O)O [EBA, 2‐Ethylbutyric acid] | 150 mg/kg/day |

Test system: not given
Assay: not given
Details: across all in vitro assays (OEDall); ref OECD, 2020; cited from earlier work

| SMILES | Range of all human OEDs reported |
| --- | --- |
| CCCC(C)C(=O)O (centres unmarked) [MPA, 2‐Methylpentanoic acid] | 35.2–1,353.3 |
| CCCCC(C)C(=O)O (centres unmarked) [MHA, 2‐Methylhexanoic acid] | 2.3–928.4 |
| CCCC(CCC)C(=O)O [VPA, Valproic acid, reference compound] | 0.11–51.9 |
| CCC(CC)C(=O)O [EBA, 2‐Ethylbutyric acid] | 34.4–826.6 |

Same assay, conditions: from CALUX Min EC10 cell-total; ref OECD 2020; cited from earlier work

| SMILES | Human OED_max fu model |
| --- | --- |
| CCCC(C)C(=O)O (centres unmarked) [MPA, 2‐Methylpentanoic acid] | 37.3 mg/kg |
| CCCCC(C)C(=O)O (centres unmarked) [MHA, 2‐Methylhexanoic acid] | 2.3 mg/kg |
| CCCC(CCC)C(=O)O [VPA, Valproic acid, reference compound] | 3.2 mg/kg |
| CCC(CC)C(=O)O [EBA, 2‐Ethylbutyric acid] | 35.8 mg/kg |

Same assay, conditions: from UKN1 HDAC inhibition EC10; ref OECD 2020; cited from earlier work

| SMILES | Human OED_max fu model |
| --- | --- |
| CCCC(C)C(=O)O (centres unmarked) [MPA, 2‐Methylpentanoic acid] | 186.6 mg/kg |
| CCCCC(C)C(=O)O (centres unmarked) [MHA, 2‐Methylhexanoic acid] | 254.8 mg/kg |
| CCCC(CCC)C(=O)O [VPA, Valproic acid, reference compound] | 3 mg/kg |
| CCC(CC)C(=O)O [EBA, 2‐Ethylbutyric acid] | 161.4 mg/kg |

Same assay, conditions: from ZET pericardial and/or yolk oedema Total embryo EC10; ref OECD 2020; cited from earlier work

| SMILES | Human OED_max fu model |
| --- | --- |
| CCCC(C)C(=O)O (centres unmarked) [MPA, 2‐Methylpentanoic acid] | 84.5 mg/kg |
| CCCCC(C)C(=O)O (centres unmarked) [MHA, 2‐Methylhexanoic acid] | 55.1 mg/kg |
| CCCC(CCC)C(=O)O [VPA, Valproic acid, reference compound] | 2.8 mg/kg |
| CCC(CC)C(=O)O [EBA, 2‐Ethylbutyric acid] | 53.3 mg/kg |

Same assay, conditions: from mEST HDAC inhibition, day 10 EC10; ref OECD 2020; cited from earlier work

| SMILES | Human OED_max fu model |
| --- | --- |
| CCCC(C)C(=O)O (centres unmarked) [MPA, 2‐Methylpentanoic acid] | 261.1 mg/kg |
| CCCCC(C)C(=O)O (centres unmarked) [MHA, 2‐Methylhexanoic acid] | 286.3 mg/kg |
| CCCC(CCC)C(=O)O [VPA, Valproic acid, reference compound] | 2 mg/kg |
| CCC(CC)C(=O)O [EBA, 2‐Ethylbutyric acid] | 357.8 mg/kg |

Same assay, conditions: most sensitive endpoint in each in vitro model (OEDnarrow); ref OECD, 2020; cited from earlier work

| SMILES | Range of human OEDs estimated from most sensitive endpoints |
| --- | --- |
| CCCC(C)C(=O)O (centres unmarked) [MPA, 2‐Methylpentanoic acid] | 37.3–261.1 |
| CCCCC(C)C(=O)O (centres unmarked) [MHA, 2‐Methylhexanoic acid] | 2.3–286.3 |
| CCCC(CCC)C(=O)O [VPA, Valproic acid, reference compound] | 0.11–3.2 |
| CCC(CC)C(=O)O [EBA, 2‐Ethylbutyric acid] | 35.8–357.8 |
